One block for each molecule: values may come before it.
What was measured:
Interstitial collagenase = biological target: T1, Interstitial collagenase (Homo sapiens, UniProt P03956); test: Inhibition of human recombinant MMP-1 incubated for 30 mins by fluorescence based analysis
T1 sequence (P03956 whole entry): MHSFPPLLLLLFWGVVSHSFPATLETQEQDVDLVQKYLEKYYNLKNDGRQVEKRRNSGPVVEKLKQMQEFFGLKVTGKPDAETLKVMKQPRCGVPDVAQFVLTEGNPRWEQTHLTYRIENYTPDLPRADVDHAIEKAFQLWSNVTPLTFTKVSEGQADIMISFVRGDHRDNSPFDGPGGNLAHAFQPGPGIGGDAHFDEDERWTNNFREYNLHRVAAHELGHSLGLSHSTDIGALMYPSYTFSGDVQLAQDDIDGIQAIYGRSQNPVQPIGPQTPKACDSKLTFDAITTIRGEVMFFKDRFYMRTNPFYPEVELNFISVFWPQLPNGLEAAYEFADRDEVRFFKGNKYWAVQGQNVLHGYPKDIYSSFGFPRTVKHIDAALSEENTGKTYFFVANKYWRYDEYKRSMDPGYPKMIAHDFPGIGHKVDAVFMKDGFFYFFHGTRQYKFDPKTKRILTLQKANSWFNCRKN

[1] = biological target: Matrix metalloproteinase-9 (Homo sapiens, UniProt P14780); test: Inhibition of human recombinant MMP-9 incubated for 30 mins by fluorescence based analysis
Neutrophil collagenase = Neutrophil collagenase (Homo sapiens, UniProt P22894); test: Inhibition of human recombinant MMP-8 incubated for 30 mins by fluorescence based analysis
Stromelysin-2 = Stromelysin-2 (Homo sapiens, UniProt P09238); test: Inhibition of human recombinant MMP-10 using […]-Pro-Lys-Pro-Val-Glu-Nval-Trp-Arg-Lys(Dnp)-NH2 as substrate preincubated for 30 mins followed by substrate addition by fluorescence based analysis
[2] = biological target: 72 kDa type IV collagenase (Homo sapiens, UniProt P08253); test: Inhibition of human recombinant MMP-2 incubated for 30 mins by fluorescence based analysis
Collagenase 3 = Collagenase 3 (Homo sapiens, UniProt P45452); test: Inhibition of human recombinant MMP-13 using Mca-Lys-Pro-Leu-GlyLeu-Dpa-Ala-Arg-NH2 as substrate preincubated for 30 mins followed by substrate addition by fluorescence based analysis
[3] = Tmax in western atherogenic diet fed ApoE-/- mouse blood at […], iv administered as bolus injection measured for 60 mins by PET analysis; format: ADME, organism-based; settings: in vivo, 1 h
Summary of the method: (§1)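 A 10 min transmission scan preceded tail-vein IV bolus of radiotracer (~7.5 MBq, over 30 s) in diet-fed ApoE-/- mice. Dynamic whole-body PET ran for 60 min (4×15 s, 4×1 min, 11×5 min frames), corrected for attenuation and scatter, 3D-OSEM/MAP reconstruction. Volumetric organ ROIs gave %ID·cc⁻¹ time-activity curves; n = 2 per group.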

[4] = Drug distribution in western atherogenic diet fed ApoE-/- mouse kidney at […], iv administered as bolus injection measured for 60 mins by PET analysis; format: ADME, organism-based; settings: in vivo, 1 h; summary of the method: as §1
[5] = Drug distribution in western atherogenic diet fed ApoE-/- mouse myocardium assessed as compound remaining at […], iv administered as bolus injection measured for 30 mins by gamma counter analysis; format: ADME, organism-based; settings: in vivo, 0.5 h
Summary of the method: (§2)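 Diet-fed male ApoE-/- mice (39 ± 5 g, n = 4-6) under 2% isoflurane received radiotracer (~7.5 MBq, 100-200 µL) IV by tail-vein bolus over 30 s. After 30 min, blood was taken by cardiac puncture, then PBS/formalin perfusion and organ dissection. Uptake is decay-corrected %ID normalized to tissue mass (%ID/g).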

[6] = Drug distribution in western atherogenic diet fed ApoE-/- mouse spleen at […], iv administered as bolus injection measured for 30 mins by gamma counter analysis; format: ADME, organism-based; settings: in vivo, 0.5 h; summary of the method: as §2
[7] = Drug distribution in western atherogenic diet fed ApoE-/- mouse liver at […], iv administered as bolus injection measured for 60 mins by PET analysis; format: ADME, organism-based; settings: in vivo, 1 h; summary of the method: as §1
[8] = Drug distribution in western atherogenic diet fed ApoE-/- mouse brain at […], iv administered as bolus injection measured for 30 mins by gamma counter analysis; format: ADME, organism-based; settings: in vivo, 0.5 h; summary of the method: as §2
[9] = Drug distribution in western atherogenic diet fed ApoE-/- mouse myocardium assessed as myocardial retention at […], iv administered as bolus injection measured for 60 mins by PET analysis; format: ADME, organism-based; settings: in vivo, 1 h; summary of the method: as §1
[10] = Drug distribution in western atherogenic diet fed ApoE-/- mouse muscle tissue at […], iv administered as bolus injection measured for 30 mins by gamma counter analysis; format: ADME, organism-based; settings: in vivo, 0.5 h; summary of the method: as §2
[11] = Drug distribution in western atherogenic diet fed ApoE-/- mouse blood assessed as compound remaining at […], iv administered as bolus injection measured for 30 mins by gamma counter analysis; format: ADME, organism-based; settings: in vivo, 0.5 h; summary of the method: as §2
[12] = Drug distribution in western atherogenic diet fed ApoE-/- mouse urinary bladder at […], iv administered as bolus injection measured for 60 mins by PET analysis; format: ADME, organism-based; settings: in vivo, 1 h; summary of the method: as §1
[13] = Drug distribution in western atherogenic diet fed ApoE-/- mouse kidney at […], iv administered as bolus injection measured for 30 mins by gamma counter analysis; format: ADME, organism-based; settings: in vivo, 0.5 h; summary of the method: as §2
[14] = Drug distribution in western atherogenic diet fed ApoE-/- mouse stomach at […], iv administered as bolus injection measured for 30 mins by gamma counter analysis; format: ADME, organism-based; settings: in vivo, 0.5 h; summary of the method: as §2
[15] = Drug distribution in western atherogenic diet fed ApoE-/- mouse intestine at […], iv administered as bolus injection measured for 60 mins by PET analysis; format: ADME, organism-based; settings: in vivo, 1 h; summary of the method: as §1
[16] = Drug distribution in western atherogenic diet fed ApoE-/- mouse aortic plaques at […], iv administered as bolus injection measured for 30 mins by Oil Red O staining based autoradiography; format: ADME, organism-based, Aorta; settings: in vivo, 0.5 h
Summary of the method: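 Male ApoE-/- mice were fed a western atherogenic diet from 8 weeks of age for 13-16 weeks. Radiotracer (~7.5 MBq) was given IV by tail-vein bolus over 30 s. Blocking: unlabelled tracer analogue (2.5 mg/kg; DMA/propylene glycol/PEG400/water) or WAY170523 (7.5 mg/kg; DMSO/PEG400/water), both IV 15 min before. At 30 min, perfused aortae were exposed to a phosphor screen for 10 half-lives (%ID·mm⁻²), with ORO staining.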

[17] = Drug distribution in western atherogenic diet fed ApoE-/- mouse bone at […], iv administered as bolus injection measured for 30 mins by gamma counter analysis; format: ADME, organism-based, Bone element; settings: in vivo, 0.5 h; summary of the method: as §2
[18] = Drug distribution in western atherogenic diet fed ApoE-/- mouse intestine at […], iv administered as bolus injection measured for 30 mins by gamma counter analysis; format: ADME, organism-based; settings: in vivo, 0.5 h; summary of the method: as §2
[19] = Drug distribution in western atherogenic diet fed ApoE-/- mouse liver at […], iv administered as bolus injection measured for 30 mins by gamma counter analysis; format: ADME, organism-based; settings: in vivo, 0.5 h; summary of the method: as §2
[20] = Octanol/PBS distribution coefficient, logD of compound at pH 7.4 incubated for 10 mins under shaking condition by gamma counter analysis; format: physicochemical
Summary of the method: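 Radiotracer partitioning between 1-octanol and 1× PBS at pH 7.4. Mean ± standard error of two independent experiments, each in quadruplicate.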

[21] = Drug distribution in western atherogenic diet fed ApoE-/- mouse fat tissue at […], iv administered as bolus injection measured for 30 mins by gamma counter analysis; format: ADME, organism-based, Adipose tissue; settings: in vivo, 0.5 h; summary of the method: as §2
[22] = Drug distribution in western atherogenic diet fed ApoE-/- mouse lung at […], iv administered as bolus injection measured for 30 mins by gamma counter analysis; format: ADME, organism-based; settings: in vivo, 0.5 h; summary of the method: as §2
[23] = Stability in western atherogenic diet fed ApoE-/- mouse plasma assessed as intact compound level at ~75 MBq, iv administered as bolus injection and measured after 30 mins by gamma counter analysis; format: ADME, organism-based; settings: read-out: Stability
Summary of the method: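 Blood was drawn by cardiac puncture into K₂EDTA tubes 30 min after IV radiotracer in diet-fed ApoE-/- mice. Optional IV pretreatment 15 min before: unlabelled analogue 2.5 mg/kg or WAY170523 7.5 mg/kg. Pooled protein-free plasma was spiked with standard and run on radio-HPLC (C18, ammonium formate/ACN). Fractions were collected each minute and gamma-counted to give the parent fraction.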

[24] = Drug distribution in western atherogenic diet fed ApoE-/- mouse pancreas at […], iv administered as bolus injection measured for 30 mins by gamma counter analysis; format: ADME, organism-based; settings: in vivo, 0.5 h; summary of the method: as §2
[25] = Stability of compound in 10% EtOH/saline assessed as compound degradation measured upto 75 mins by analytical radio-HPLC analysis; format: physicochemical; settings: buffer, 1.25 h
Summary of the method: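 Radiotracer formulated in 10% EtOH/0.9% saline was held at room temperature up to 75 min. Samples were analysed by analytical radio-HPLC (C18, 0.1 M ammonium formate/ACN gradient, 1 mL·min⁻¹).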

Chain of Stromelysin-2 (P09238 whole entry): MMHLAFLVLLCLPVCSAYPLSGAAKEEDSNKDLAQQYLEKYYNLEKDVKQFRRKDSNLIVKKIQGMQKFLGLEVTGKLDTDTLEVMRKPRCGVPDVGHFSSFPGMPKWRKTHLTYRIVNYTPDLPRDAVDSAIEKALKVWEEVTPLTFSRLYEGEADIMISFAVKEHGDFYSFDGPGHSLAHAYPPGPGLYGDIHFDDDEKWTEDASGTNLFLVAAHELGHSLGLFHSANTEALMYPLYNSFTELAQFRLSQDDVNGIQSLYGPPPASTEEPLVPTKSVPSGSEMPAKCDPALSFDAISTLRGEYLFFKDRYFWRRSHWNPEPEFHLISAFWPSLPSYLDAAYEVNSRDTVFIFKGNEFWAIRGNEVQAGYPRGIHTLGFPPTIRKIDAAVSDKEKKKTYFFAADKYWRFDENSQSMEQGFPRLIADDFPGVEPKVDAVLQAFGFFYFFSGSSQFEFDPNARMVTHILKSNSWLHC
Chain of Matrix metalloproteinase-9 (P14780 whole entry): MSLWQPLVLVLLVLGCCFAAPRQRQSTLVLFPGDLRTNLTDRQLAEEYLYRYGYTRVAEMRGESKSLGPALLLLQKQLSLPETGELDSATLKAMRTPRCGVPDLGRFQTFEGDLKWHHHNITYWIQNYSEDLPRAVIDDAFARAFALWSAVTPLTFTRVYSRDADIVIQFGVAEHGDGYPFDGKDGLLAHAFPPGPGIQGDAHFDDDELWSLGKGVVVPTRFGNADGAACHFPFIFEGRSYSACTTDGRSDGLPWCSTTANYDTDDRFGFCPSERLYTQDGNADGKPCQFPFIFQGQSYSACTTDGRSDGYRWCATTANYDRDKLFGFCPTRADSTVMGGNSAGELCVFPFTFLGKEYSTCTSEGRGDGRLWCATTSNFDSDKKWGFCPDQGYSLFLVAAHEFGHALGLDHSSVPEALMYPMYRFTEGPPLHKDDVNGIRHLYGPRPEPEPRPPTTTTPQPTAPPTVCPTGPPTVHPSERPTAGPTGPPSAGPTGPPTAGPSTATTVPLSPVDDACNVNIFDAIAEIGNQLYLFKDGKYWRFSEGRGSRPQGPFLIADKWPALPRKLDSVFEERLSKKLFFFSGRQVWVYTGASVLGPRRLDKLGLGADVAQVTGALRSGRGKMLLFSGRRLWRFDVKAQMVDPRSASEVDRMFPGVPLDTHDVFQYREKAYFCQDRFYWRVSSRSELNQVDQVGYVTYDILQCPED
Chain of Neutrophil collagenase (P22894 whole entry): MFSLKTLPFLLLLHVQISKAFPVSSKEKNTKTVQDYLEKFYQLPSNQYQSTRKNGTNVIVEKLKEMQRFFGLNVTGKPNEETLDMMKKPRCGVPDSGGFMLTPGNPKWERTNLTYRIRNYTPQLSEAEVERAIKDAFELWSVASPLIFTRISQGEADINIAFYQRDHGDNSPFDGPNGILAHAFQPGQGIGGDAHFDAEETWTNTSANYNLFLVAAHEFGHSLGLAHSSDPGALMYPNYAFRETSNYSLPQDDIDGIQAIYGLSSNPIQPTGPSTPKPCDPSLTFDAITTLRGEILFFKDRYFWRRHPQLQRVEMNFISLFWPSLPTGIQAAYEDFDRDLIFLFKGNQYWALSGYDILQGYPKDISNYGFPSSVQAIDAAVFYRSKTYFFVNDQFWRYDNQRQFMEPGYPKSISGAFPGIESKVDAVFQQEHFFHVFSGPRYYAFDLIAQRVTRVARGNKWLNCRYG
Chain of 72 kDa type IV collagenase (P08253 whole entry): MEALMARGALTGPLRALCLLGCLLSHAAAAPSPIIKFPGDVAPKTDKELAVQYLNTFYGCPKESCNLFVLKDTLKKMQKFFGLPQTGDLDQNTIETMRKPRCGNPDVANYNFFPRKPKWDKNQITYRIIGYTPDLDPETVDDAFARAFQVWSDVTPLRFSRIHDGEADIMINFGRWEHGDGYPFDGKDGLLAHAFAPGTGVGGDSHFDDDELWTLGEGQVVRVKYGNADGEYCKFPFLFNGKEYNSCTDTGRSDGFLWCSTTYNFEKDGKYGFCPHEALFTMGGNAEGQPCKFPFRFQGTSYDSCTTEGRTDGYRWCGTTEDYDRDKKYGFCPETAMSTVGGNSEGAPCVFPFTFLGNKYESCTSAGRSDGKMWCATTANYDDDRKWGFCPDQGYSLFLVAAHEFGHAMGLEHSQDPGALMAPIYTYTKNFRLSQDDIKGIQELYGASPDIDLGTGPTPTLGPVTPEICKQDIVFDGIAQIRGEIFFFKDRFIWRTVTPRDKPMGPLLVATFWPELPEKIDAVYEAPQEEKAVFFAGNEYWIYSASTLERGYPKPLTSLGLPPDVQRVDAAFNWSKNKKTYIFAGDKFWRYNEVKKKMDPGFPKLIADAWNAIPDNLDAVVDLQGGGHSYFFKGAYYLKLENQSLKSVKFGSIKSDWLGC

Structure (SMILES): COc1cccc(CNC(=O)c2nc3ccc(F)c(OCCc4ccc(C(=O)O)cc4)c3c(=O)[nH]2)c1
- IC50 (Interstitial collagenase): > 10000 nM
- IC50 [1]: > 10000 nM
- IC50 (Neutrophil collagenase): 2400 nM
- IC50 (Stromelysin-2): 3200 nM
- IC50 [2]: > 10000 nM
- IC50 (Collagenase 3): 1.3 nM

Structure (SMILES): COc1ccc(CNC(=O)c2nc3ccc(F)c(OCCc4ccc(C(=O)O)cc4)c3c(=O)[nH]2)cc1
- IC50 (Interstitial collagenase): > 10000 nM
- IC50 [1]: > 10000 nM
- IC50 (Neutrophil collagenase): 1400 nM
- IC50 (Stromelysin-2): 2700 nM
- IC50 [2]: > 10000 nM
- IC50 (Collagenase 3): 2.9 nM

Structure (SMILES): [11CH3]Oc1cccc(CNC(=O)c2nc3ccc(F)c(OCCc4ccc(C(=O)O)cc4)c3c(=O)[nH]2)c1
- Tmax [3]: 37.5 s
- Drug uptake [4]: 21.01 %ID/cc
- Drug uptake [5]: ~ 1 % ID/g
- Drug uptake [6]: 2.11 % ID/g
- Drug uptake [7]: 25.29 %ID/cc
- Drug uptake [8]: ~ 2 % ID/g
- Drug uptake [9]: < 0.5 %ID/cc
- Drug uptake [10]: ~ 2 % ID/g
- Drug uptake [11]: 0.49 % ID/g
- Drug uptake [12]: Not Active
- Drug uptake [13]: 30.95 % ID/g
- Drug uptake [14]: ~ 2 % ID/g
- Drug uptake [15]: Active
- Drug uptake [16]: 52.97 %ID.m^-2
- Drug uptake [17]: ~ 2 % ID/g
- Drug uptake [18]: 53.05 % ID/g
- Drug uptake [19]: 7.29 % ID/g
- logD at 10 min [20]: 1.16
- Drug uptake [21]: ~ 2 % ID/g
- Drug uptake [22]: ~ 2 % ID/g
- remaining at 0.5 h [23]: 86%
- Drug uptake [24]: ~ 2 % ID/g
- Stability [25]: Stable

Structure (SMILES): Cc1cc(CNC(=O)c2nc3ccc(F)c(OCCF)c3c(=O)[nH]2)ccc1F
- IC50 (Interstitial collagenase): > 10000 nM
- IC50 [1]: > 10000 nM
- IC50 (Neutrophil collagenase): 1200 nM
- IC50 (Stromelysin-2): 3100 nM
- IC50 [2]: > 10000 nM
- IC50 (Collagenase 3): 16 nM

Structure (SMILES): Cc1cc(CNC(=O)c2nc3ccc(F)c(F)c3c(=O)[nH]2)ccc1F
- IC50 (Collagenase 3): 106 nM

More lines, in order of falling IC50 (Collagenase 3), values ahead:

- IC50 (Collagenase 3): 313 nM
Structure (SMILES): COc1ccc(CNC(=O)c2nc3ccc(F)c(F)c3c(=O)[nH]2)cc1

- IC50 (Collagenase 3): 52 nM
Structure (SMILES): Cc1cc(CNC(=O)c2cc(C(=O)NCc3ccc(OCCF)cc3)ncn2)ccc1F

- IC50 (Interstitial collagenase): > 10000 nM
- IC50 [1]: > 10000 nM
- IC50 (Neutrophil collagenase): 2100 nM
- IC50 (Stromelysin-2): 2800 nM
- IC50 [2]: > 10000 nM
- IC50 (Collagenase 3): 1.3 nM
Structure (SMILES): O=C(O)c1ccc(CCOc2c(F)ccc3nc(C(=O)NCc4cccc(O)c4)[nH]c(=O)c23)cc1

- IC50 (Interstitial collagenase): > 10000 nM
- IC50 [1]: > 10000 nM
- IC50 (Neutrophil collagenase): 1700 nM
- IC50 (Stromelysin-2): 2500 nM
- IC50 [2]: > 10000 nM
- IC50 (Collagenase 3): 1.2 nM
Structure (SMILES): Cc1cc(CNC(=O)c2nc3ccc(F)c(OCCc4ccc(C(=O)O)cc4)c3c(=O)[nH]2)ccc1F

Source: ChEMBL document CHEMBL5338774, “Quinazoline-2-Carboxamides as Selective PET Radiotracers for Matrix Metalloproteinase-13 Imaging in Atherosclerosis” (J Med Chem, 2023)
